According to paper PMC7993273 (Clinical and Translational Science, 2021):
Values joined by “and” are separate entries in the source; they are usually repeats but may differ in a detail not shown here. Equal values may be shown once.

Key:
Population PK model = format: in vivo, human
[1] = cited from earlier work
[2] = format: in vivo, human; conditions: 160 mg b.i.d.
How it was run: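 Final population PK model built from 4,925 plasma samples from 632 healthy volunteers and B-cell malignancy patients, on oral doses of 20–320 mg q.d. or b.i.d. Plasma levels were measured by validated HPLC-MS/MS (LLOQ 1 ng/mL). Steady-state AUCss, Cmax,ss and Cmin,ss were simulated for repeated 160 mg b.i.d. dosing, comparing 5th/95th-percentile covariate values against a median-covariate typical patient.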

[3] = Exposure at the 480-mg dose in HVs, study BGB-3111-106; format: in vivo, human
[4] = oral, patients with B-cell malignancies

**Q.** Which results are given for `C=CC(=O)N1CCC([C@@H]2CCNc3c(C(N)=O)c(-c4ccc(Oc5ccccc5)cc4)nn32)CC1` [zanubrutinib, Zanubrutinib]?
**A.** Ka, final model estimate (95% CI) (Population PK model; absorption rate constant): 0.526 (0.525, 0.526) 1/hour; D1, bootstrap estimate median (2.5–97.5 percentiles) (Population PK model; bootstrap of 1,000 datasets): 1.114 (0.974, 1.265) hour; IIV D1, bootstrap estimate median (2.5–97.5 percentiles) (Population PK model; bootstrap of 1,000 datasets): 62.2 (51.9, 72.4); IIV Q/F, bootstrap estimate median (2.5–97.5 percentiles) (Population PK model; bootstrap of 1,000 datasets): 103 (83.9, 118); IIV Vc/F, bootstrap estimate median (2.5–97.5 percentiles) (Population PK model; bootstrap of 1,000 datasets): 39.2 (25.9, 57.8); IIV Vp/F, bootstrap estimate median (2.5–97.5 percentiles) (Population PK model; bootstrap of 1,000 datasets): 80.4 (58.9, 94.6); IOV D1, bootstrap estimate median (2.5–97.5 percentiles) (Population PK model; bootstrap of 1,000 datasets): 62.2 (51.9, 72.4); IOV Vc/F, bootstrap estimate median (2.5–97.5 percentiles) (Population PK model; bootstrap of 1,000 datasets): 65.9 (49.4, 76.8); Ka, bootstrap estimate median (2.5–97.5 percentiles) (Population PK model; bootstrap of 1,000 datasets): 0.524 (0.481, 0.591) 1/hour; Q/F, bootstrap estimate median (2.5–97.5 percentiles) (Population PK model; bootstrap of 1,000 datasets): 25.6 (19.9, 32.3) L/hour; Vc/F, bootstrap estimate median (2.5–97.5 percentiles) (Population PK model; bootstrap of 1,000 datasets): 115 (88.4, 151) L; Vp/F, bootstrap estimate median (2.5–97.5 percentiles) (Population PK model; bootstrap of 1,000 datasets): 363 (274, 513) L; CL/F (HV), bootstrap estimate median (2.5–97.5 percentiles) (Population PK model; bootstrap of 1,000 datasets, healthy volunteers): 119 (110, 127) L/hour; CL/F (patient), bootstrap estimate median (2.5–97.5 percentiles) (Population PK model; bootstrap of 1,000 datasets, patient): 169 (162, 178) L/hour; effect of co-administration with PPIs and other ARAs on the PKs (Population PK model; covariate analysis, patients in clinical studies): did not appear to significantly impact; D1, final model estimate (95% CI) (Population PK model; duration of zero-order absorption into the depot compartment): 1.13 hour and 1.128 (1.125, 1.131) hour; coefficient of variance of elimination t 1/2 (Population PK model; final population PK model): 40.0%; CL/F (HV), final model estimate (95% CI) (Population PK model; healthy volunteers): 118 (107, 130) L/hour; Q/F, final model estimate (95% CI) (Population PK model; human, in vivo): 26.5 L/hour and 26.5 (26.3, 26.7) L/hour; Vc/F, final model estimate (95% CI) (Population PK model; human, in vivo): 112 L and 112 (111, 113) L; Vp/F, final model estimate (95% CI) (Population PK model; human, in vivo): 345 L and 345 (343, 347) L; half-life (Population PK model; human, plasma, oral): 3.44 h; IIV D1, final model estimate (95% CI) (Population PK model; interindividual variability): 62.3 (57.1, 67.1); IIV Q/F, final model estimate (95% CI) (Population PK model; interindividual variability): 102 (97.8, 106); IIV Vc/F, final model estimate (95% CI) (Population PK model; interindividual variability): 37.1 (NA, 53.1); IIV Vp/F, final model estimate (95% CI) (Population PK model; interindividual variability): 86.4 (71.3, 99.3); IIV estimated for CL/F (Population PK model; interindividual variability): 36.7%; IIV estimated for Vc/F (Population PK model; interindividual variability): 37.1%; IOV Vc/F, final model estimate (95% CI) (Population PK model; interoccasion variability): 67.5 (66.8, 68.3); absorption rate constant (Population PK model; typical patient with ALT of 18 U/L): 0.526 hour^‐1; CL/F (patient), final model estimate (95% CI) (Population PK model; typical patient with B-cell malignancy, ALT 18 U/L): 170 L/hour and 170 (169, 170) L/hour; systemic accumulation after multiple-dose administration ([1]; 40 mg to 320 mg q.d. and 160 mg b.i.d.): limited systemic accumulation; dose dependence of Cmax and AUC0–∞ ([1]; doses from 40 mg to 320 mg): dose‐proportional increase; mean terminal elimination half-life (t 1/2) [1, 4]: 2 to 4 h; median time to peak plasma concentration (Tmax) [1, 4]: 2 h; magnitude of effect of ALT on AUCss [2]: < 15%; magnitude of effect of ALT on Cmax,ss [2]: < 10%; magnitude of effect of ALT on Cmin,ss [2]: < 30%; AUC ([2]; human, plasma, oral, 160 mg, total daily AUC, typical patient): 1890 ng·h/mL; dose dependence of exposure at the 480-mg dose [3]: less than dose‐proportional increase in exposure
